Screens (PubChem BioAssay)
WT yeast gro inh – growth inhibition of WT yeast, mitochondrial fusion screen. 2.1% of 190,000 active. inhibition, % at 10 µM. mitochondrial fusion phenotypic screen, WT strain. AID 1362; in the data active = inhibition above about 58%; tested in S. cerevisiae
MEKK3 PB1 HTS – MEKK3-MEK5 PB1 interaction, increase or decrease. binding response (% of control), % at 10 µM. 1.4% of 290,000 active. Q99759. bead-based flow cytometry, Alexa488-MEK5 binding to MEKK3; actives lie on both sides; 0 = blocked by unlabeled MEK5, 100 = vehicle;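 active = binding response more than 3 SD above or below the average of its plate-row segment, actives on both sides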;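 also: Alexa488 bead fluorescence after subtracting the streptavidin-only scavenger bead signal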
Target sequence (Q99759 whole entry, looked up): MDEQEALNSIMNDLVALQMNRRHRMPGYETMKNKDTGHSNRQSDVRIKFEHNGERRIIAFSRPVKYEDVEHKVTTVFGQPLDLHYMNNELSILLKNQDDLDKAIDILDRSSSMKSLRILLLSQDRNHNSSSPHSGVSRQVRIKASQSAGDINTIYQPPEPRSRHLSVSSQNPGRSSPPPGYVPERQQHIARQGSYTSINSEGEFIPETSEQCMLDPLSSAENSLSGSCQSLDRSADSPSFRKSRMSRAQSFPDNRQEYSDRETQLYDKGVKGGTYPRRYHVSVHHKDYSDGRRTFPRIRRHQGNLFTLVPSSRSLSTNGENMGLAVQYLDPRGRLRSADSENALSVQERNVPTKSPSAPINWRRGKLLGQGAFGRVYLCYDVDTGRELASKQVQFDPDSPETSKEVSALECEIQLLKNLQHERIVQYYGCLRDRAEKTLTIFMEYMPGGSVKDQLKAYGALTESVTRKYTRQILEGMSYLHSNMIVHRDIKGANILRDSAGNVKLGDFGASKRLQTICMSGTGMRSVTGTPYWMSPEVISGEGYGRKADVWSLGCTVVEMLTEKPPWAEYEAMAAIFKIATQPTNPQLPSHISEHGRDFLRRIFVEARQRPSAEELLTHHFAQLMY
MEKK2 mut-MEK5 – signal of MEK5 binding to mutant human MEKK2 PB1 domain. bead flow cytometry, Alexa488-MEK5 binding to MEKK2 mutant. percent response, % at 10 µM. 0.35% of 290,000 active. AID 1530; in the data active = percent response above about 24%, passing the limit was not always enough
ABCG2 block – inhibitors of human ABCG2 transporter, ABCB1 counter-screen; 0.1% of 190,000 active; IgMXP3 cells, JC-1 efflux, flow cytometry; inhibition, % at 6.6 µM;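 active = inhibition above 80%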;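 also: 0% = DMSO and 100% = nicardipine control wells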
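Assay system – ABCG2 IgMXP3 and barcoded ABCB1 CCRF-Adr cell mix · Input – 3 million cells/mL in well · Reagent – JC-1 fluorescent substrate · Compound – single test compound dose, 6.6 µM final · Timing – 10 min exposure at 25 °C with rotation, no wash · Detection – flow cytometry of retained JC-1 fluorescence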
MEKK2wt PB1 HTS – raises or lowers MEK5 binding to wildtype human MEKK2 PB1 domain | 1.1% of 290,000 active | bead flow cytometry, Alexa488-MEK5 binding to MEKK2 WT; actives lie on both sides | binding response (% of control), % at 10 µM | Q9Y2U5 | AID 1531; in the data active = binding response below about 67% or above about 130%
ABCB1 inh – inhibitors of human ABCB1 transporter, ABCG2 counter-screen. CCRF-Adr cells, JC-1 efflux, flow cytometry. inhibition, % at 6.6 µM. 0.067% of 190,000 active; in the data active = inhibition above about 40%;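 also: 0% = vehicle and 100% = reference inhibitor; higher value means more JC-1 retained so stronger ABCB1 efflux block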
MEKK2wt confirm – raises or lowers MEK5 binding to wildtype human MEKK2, retest; shares compounds with MEKK3 PB1 HTS; bead flow cytometry, Alexa488-MEK5 binding to MEKK2 WT; actives lie on both sides; binding response (% of control), % at 10 µM; 2.4% of 5,900 active; AID 1892; in the data active = binding response below about 16% or above about 210%; inactive = in between
MEKK2mut-MEK5 – signal of MEK5 binding to mutant human MEKK2, retest. shares compounds with MEKK3 PB1 HTS. bead flow cytometry, Alexa488-MEK5 binding to MEKK2 mutant. percent response, % at 10 µM. 2% of 5,900 active; in the data active = percent response mostly above about 71%, no sharp cut-off; inactive = mostly below about 38%;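 also: higher means compound restores mutant binding toward wildtype level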
MEKK3 confirm – confirmation of inhibitors of MEK5 binding to human MEKK3 | shares compounds with MEKK3 PB1 HTS | bead flow cytometry, Alexa488-MEK5 binding to MEKK3; hits give low values | binding response (% of control), % at 10 µM | 1.8% of 5,900 active | AID 1894;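 active = binding response below 72% of control, or above a set upper limit, though filed actives all read lower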;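 also: 100% = DMSO only wells and 0% = binding blocked by excess unlabeled MEK5; lower values mean stronger disruption of MEK5 binding to MEKK3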
* = called active by the depositor; [ ] = another dose, or the depositor's remark. Shown are actives, neighbours in structure and some others; about 3.5% of the full set was active somewhere.

Screening Cc1ccc2nc3c(cc(C(N)=S)c(=N)n3CCCOC(C)C)c(=O)n2c1 returned WT yeast gro inh 12, MEKK3 PB1 HTS 96, MEKK2 mut-MEK5 0, ABCG2 block 1, MEKK2wt PB1 HTS 95 and ABCB1 inh 0.
Screening O=C(C[n+]1cc(-c2ccccc2)n2c1CCCCC2)c1ccc(Cl)cc1 returned WT yeast gro inh 12, MEKK3 PB1 HTS 102, MEKK2 mut-MEK5 25, ABCG2 block 1, MEKK2wt PB1 HTS 142*, ABCB1 inh 0, MEKK2wt confirm 105, MEKK2mut-MEK5 2 and MEKK3 confirm 94.
COCc1cc(C)nc(OCC(=O)N/N=C/c2ccccc2O)c1C#N was read as WT yeast gro inh -3, MEKK3 PB1 HTS 92, MEKK2 mut-MEK5 188*, ABCG2 block 0, MEKK2wt PB1 HTS 85, ABCB1 inh 0, MEKK2wt confirm 98, MEKK2mut-MEK5 0 and MEKK3 confirm 99.
`Cc1cccc(N=C2NC(=O)/C(=C/C=C/c3ccco3)S2)c1` gave WT yeast gro inh 11, MEKK3 PB1 HTS 64*[inhibitor], MEKK2 mut-MEK5 -2, ABCG2 block 0, MEKK2wt PB1 HTS 91, ABCB1 inh 0, MEKK2wt confirm 84, MEKK2mut-MEK5 -14 and MEKK3 confirm 94.
For O=C(NC(=S)Nc1ccc(CN2CCCCC2)cc1)c1cccc(OCc2ccccc2)c1 the results were WT yeast gro inh 72*, MEKK3 PB1 HTS 113, MEKK2 mut-MEK5 63*, ABCG2 block 8, MEKK2wt PB1 HTS 220*, ABCB1 inh 0, MEKK2wt confirm 173, MEKK2mut-MEK5 25 and MEKK3 confirm 104.
`COc1ccc(CCN(CC(=O)NC2CCCC2)C(=O)Cn2nnc(-c3ccc(C)o3)n2)cc1OC` gave WT yeast gro inh -16, MEKK3 PB1 HTS 94, MEKK2 mut-MEK5 -9, ABCG2 block 1, MEKK2wt PB1 HTS 96 and ABCB1 inh 0.
COc1ccccc1CNC(=O)COC(=O)c1ccc(C)c(S(=O)(=O)N2CCCCC2)c1 was read as MEKK3 PB1 HTS 103, MEKK2 mut-MEK5 0 and MEKK2wt PB1 HTS 102.
O=[N+]([O-])c1ccc(O)c(Nc2c([N+](=O)[O-])ccc3nonc23)c1 was read as MEKK3 PB1 HTS 100, MEKK2 mut-MEK5 3 and MEKK2wt PB1 HTS 104.
`CCOC(=O)c1c(C)[nH]c(C(=O)NCc2ccco2)c1C` gave WT yeast gro inh -8, MEKK3 PB1 HTS 143*, MEKK2 mut-MEK5 6, ABCG2 block 17, MEKK2wt PB1 HTS 122, ABCB1 inh 1, MEKK2wt confirm 96, MEKK2mut-MEK5 0 and MEKK3 confirm 97.
COc1ccccc1-n1cnnc1SCC(=O)NCC1CCCO1 (stereo not drawn) was read as WT yeast gro inh 13, MEKK3 PB1 HTS 101, MEKK2 mut-MEK5 6, ABCG2 block 1, MEKK2wt PB1 HTS 99 and ABCB1 inh 0.
`COc1cc2c(cc1OC)C(C)N(C(=O)c1ccc(Cl)c(S(=O)(=O)N3CCCCC3)c1)CC2` (stereo not drawn) gave MEKK3 PB1 HTS 98, MEKK2 mut-MEK5 -3 and MEKK2wt PB1 HTS 94.
For CN(CCc1nc2ccc(Cl)cc2[nH]1)Cc1nc(CC2CC2)no1 the results were WT yeast gro inh 1, MEKK3 PB1 HTS 104, MEKK2 mut-MEK5 8, ABCG2 block 12, MEKK2wt PB1 HTS 102 and ABCB1 inh 0.
C/C(CC1CC(C)OC1=O)=N\NC(N)=S (stereo not drawn) was read as WT yeast gro inh -3, MEKK3 PB1 HTS 100, MEKK2 mut-MEK5 13, ABCG2 block 1, MEKK2wt PB1 HTS 106 and ABCB1 inh 0.
CCOC(=O)C1=C(CC)Nc2ccccc2N=C1NC(=O)Nc1ccc(Cl)c(Cl)c1 was read as WT yeast gro inh 7, MEKK3 PB1 HTS 97, MEKK2 mut-MEK5 20, ABCG2 block 1, MEKK2wt PB1 HTS 145*, ABCB1 inh 0, MEKK2wt confirm 148, MEKK2mut-MEK5 -7 and MEKK3 confirm 98.
Screening Cc1cc(C)c(COc2ccc(/C=N/n3c(C)n[nH]c3=S)cc2)c(C)c1 returned WT yeast gro inh 91*, MEKK3 PB1 HTS 72*[inhibitor], MEKK2 mut-MEK5 -2, ABCG2 block -3, MEKK2wt PB1 HTS 82, ABCB1 inh -1, MEKK2wt confirm 91, MEKK2mut-MEK5 -10 and MEKK3 confirm 94.
Screening COc1ccc(CN2CCN(C(=O)Cn3c(=O)oc4cc(Cl)ccc43)CC2)c(OC)c1OC returned MEKK3 PB1 HTS 103, MEKK2 mut-MEK5 9 and MEKK2wt PB1 HTS 103.
`CCC(C(=O)c1ccc2ncccc2c1)c1ccccc1` (stereo not drawn) gave WT yeast gro inh -14, MEKK3 PB1 HTS 105, MEKK2 mut-MEK5 21, ABCG2 block 11, MEKK2wt PB1 HTS 114 and ABCB1 inh 1.
For Fc1ccccc1/C=C/c1ccc2ccccc2n1 the results were WT yeast gro inh 44, MEKK3 PB1 HTS 130*, MEKK2 mut-MEK5 5, ABCG2 block 23, MEKK2wt PB1 HTS 108, ABCB1 inh 1, MEKK2wt confirm 101, MEKK2mut-MEK5 -4 and MEKK3 confirm 99.
Screening CCCc1c(C)nc2ccccc2c1SCCC#N returned WT yeast gro inh 29, MEKK3 PB1 HTS 60*[inhibitor], MEKK2 mut-MEK5 0, ABCG2 block 3, MEKK2wt PB1 HTS 93, ABCB1 inh 1, MEKK2wt confirm 95, MEKK2mut-MEK5 0 and MEKK3 confirm 98.
For COc1cc(CNCc2ccccn2)ccc1OCc1ccc(Cl)cc1Cl the results were WT yeast gro inh 63, ABCG2 block 0 and ABCB1 inh 0.
Screening NC(=O)c1oc2ccccc2c1NC(=O)CN1CCCCC1 returned WT yeast gro inh 5, MEKK3 PB1 HTS 106, MEKK2 mut-MEK5 9, ABCG2 block 7, MEKK2wt PB1 HTS 111 and ABCB1 inh 1.
Screening COc1cc(OC)c(OC)cc1CN1CCN(S(=O)(=O)c2ccc(F)cc2)CC1 returned MEKK3 PB1 HTS 122*, MEKK2 mut-MEK5 7, ABCG2 block 1, MEKK2wt PB1 HTS 119, ABCB1 inh 0, MEKK2wt confirm 102, MEKK2mut-MEK5 5 and MEKK3 confirm 103.
